A selection: hits, their analogues and other compounds. The true share with any hit is near 2.3%.
V1R ag counter: agonists of human V1a receptor, primary screen, counter-screen for OXTR agonist project, fluorescence, CHO-V1R cells; Vasopressin V1a receptor (Homo sapiens), P37288; Fluo-8 calcium fluorescence, agonist mode; 0% DMSO, 100% 3 nM vasopressin; activation, % at 3 µM; 320,000 compounds, 0.25% hits;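 active means activation above the mean activation of all tested compounds plus 3 SD, per screening run, cut at about 20% in these data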;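 further: signal is peak over basal fluorescence ratio across a 100 second FLIPR read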
Target sequence (P37288 whole entry, looked up): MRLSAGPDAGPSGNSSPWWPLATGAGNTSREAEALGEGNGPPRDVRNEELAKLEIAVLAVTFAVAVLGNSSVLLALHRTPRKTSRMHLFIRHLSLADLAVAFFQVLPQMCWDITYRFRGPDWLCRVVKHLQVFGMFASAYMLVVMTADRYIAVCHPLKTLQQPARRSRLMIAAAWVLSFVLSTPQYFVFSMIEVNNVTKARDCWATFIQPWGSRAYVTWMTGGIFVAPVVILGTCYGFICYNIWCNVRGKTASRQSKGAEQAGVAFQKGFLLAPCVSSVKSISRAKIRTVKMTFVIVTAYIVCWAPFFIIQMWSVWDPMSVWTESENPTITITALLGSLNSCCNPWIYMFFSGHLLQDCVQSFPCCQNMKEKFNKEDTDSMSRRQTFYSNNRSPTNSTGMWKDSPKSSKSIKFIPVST
TAAR1 agonist: human TAAR1 agonists, primary screen, Fluo-8 calcium fluorescence, CHO RD-HGA16 cells | Trace amine-associated receptor 1 (Homo sapiens), Q96RJ0 | 360,000 compounds, 0.99% hits | vehicle wells 0%, saturating PEA agonist 100% | activation, % at 3 µM;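 active means activation above the mean activation of all test compounds in the run plus 3 SD, cut at about 38% in these data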
Target sequence (Q96RJ0 whole entry, looked up): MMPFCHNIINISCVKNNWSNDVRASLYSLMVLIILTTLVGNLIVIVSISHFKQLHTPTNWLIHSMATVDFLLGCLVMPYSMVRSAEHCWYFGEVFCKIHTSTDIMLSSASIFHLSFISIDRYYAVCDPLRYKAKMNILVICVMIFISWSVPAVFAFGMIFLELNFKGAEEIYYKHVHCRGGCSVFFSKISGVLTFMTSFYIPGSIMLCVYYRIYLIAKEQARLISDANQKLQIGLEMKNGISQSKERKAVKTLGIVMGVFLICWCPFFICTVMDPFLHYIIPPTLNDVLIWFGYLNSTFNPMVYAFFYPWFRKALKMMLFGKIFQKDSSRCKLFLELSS
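Test system: RD-HGA16 (CHO) cells co-expressing Gα16 and hTAAR1; dosing: one-point dosing at 3 µM (nominal); timing: 17-24 h seeding, 75 min 37 °C dye, 30 min RT; signal: kinetic Fluo-8 calcium fluorescence; read-out basis: % activation relative to PEA EC100 response; controls: DMSO and PEA EC100; replicates: n 1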
TAAR1 antag: human TAAR1 antagonists, primary screen, Fluo-8 calcium fluorescence, CHO RD-HGA16 cells. Trace amine-associated receptor 1 (Homo sapiens), Q96RJ0. AID 624466, 2012. antagonist. inhibition, % at 3 µM. 360,000 compounds, 1.5% hits;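 active means inhibition above a per-plate cutoff, the mean inhibition of test compounds on that plate plus 3 SD, cut at about 49% in these data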;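 further: 0% = DMSO plus EC80 beta-PEA response and 100% = DMSO alone without agonist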
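System: CHO RD-HGA16 cells bearing hTAAR1. Reagent: EC80 β-phenethylamine stimulus. Schedule: seeding 17-24 h prior, 75-min 37 °C, 30-min RT dye loading. Signal: Fluo-8 intracellular calcium dye fluorescence, real-time kinetic reads. Read-out: % inhibition from peak post-agonist over basal fluorescence ratio. Benchmarks: vehicle wells and EC80 agonist wells. Replicates: n of 1.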
OXTR potentiator: human OXTR potentiators, primary screen, fluorescence, CHO-OTR cells, Fluo-8 calcium; Oxytocin receptor (Homo sapiens), P30559; Fluo-8 calcium fluorescence, potentiator mode; 0% = oxytocin EC15, 100% = EC100; activation, % at 3 µM; 320,000 compounds, 0.061% hits; AID 2445, 2010;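 active means activation above that plate's cutoff, the mean activation of tested compounds plus 3 SD, cut at about 6.6% in these data, passing the limit was not always enough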;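 further: 100% uses oxytocin at 75 nM as the full agonist control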
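Material: CHO-OTR cells, human receptor; compound dosing: single dose, 3.0 µM nominal final compound concentration; schedule: 6 min compound pre-incubation at room temperature, 100 s kinetic read; measured by: kinetic Fluo-8 calcium fluorescence; read-out basis: % activation vs EC15 and EC100 oxytocin; controls: EC15 oxytocin alone as 0%, 75 nM oxytocin as 100%; replicates: singlicate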
OXTR ag: human OXTR agonists, primary screen, fluorescence, CHO-OTR cells, Fluo-8 calcium; Oxytocin receptor (Homo sapiens), P30559; 320,000 compounds, 0.32% hits; AID 2435, 2010; activation, % at 3 µM; Fluo-8 calcium fluorescence; normalized: DMSO 0%, oxytocin 100%;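 active means activation above the mean of all tested compounds plus 3 SD, cutoff set per screening run, cut at about 20% in these data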;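 further: peak over basal fluorescence ratio from a 100 s FLIPR kinetic read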
nonsel antag count: nonselective antagonists in TAAR1 counter-screen cells, counter-screen for hTAAR1 antagonist project, cell-based, fluorescence, calcium. shares compounds with TAAR1 antag. counterscreen cell line, antagonist mode. inhibition, % at 3 µM. 2,400 compounds, 77% hits. AID 651780, 2012; in the data active means inhibition above about 22%;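 further: CHO-Ga16 host cells stimulated with ATP at an EC80 level; 0% = agonist EC80 plus vehicle and 100% = vehicle without agonist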
TAAR1 ant conf: human TAAR1 antagonists, retest of hits, confirmation, cell-based, fluorescence; inhibition, % at 3 µM; TAAR1-expressing cells, fluorescence antagonist read-out; AID 651785, 2012; 2,400 compounds, 40% hits; shares compounds with TAAR1 antag; in the data active means inhibition above about 49%;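 further: CHO-Ga16 host cells challenged with agonist PEA near its EC80; 0% = agonist at EC80 plus vehicle and 100% = vehicle with no agonist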
Ga16 nonsel ag: calcium activation in Ga16-expressing cells, counter-screen for TAAR1 antagonist project, cell-based, fluorescence; shares compounds with TAAR1 antag; agonist counterscreen; activation, % at 3 µM; 2,400 compounds, 18% hits; AID 651953, 2012; in the data active means activation above about 12%;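 further: 0% = vehicle wells and 100% = saturating stimulus response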
TAAR1 ag counter: TAAR1 activation by candidate antagonists – cell-based, fluorescence, counter-screen for TAAR1 antagonist project; AID 651955, 2012; hTAAR1 cell line, agonist mode; shares compounds with TAAR1 antag; activation, % at 3 µM; 2,400 compounds, 2% hits; in the data active means activation above about 37%;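 further: CHO cells stably expressing TAAR1 with calcium dye readout; 0% = DMSO vehicle and 100% = full agonist response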
Active calls of the source: *.

How did O=C(CSc1nnc(Cc2cccs2)n1CCc1ccccc1)N1CCCc2ccccc21 do in these assays?
V1R ag counter: 1; TAAR1 agonist: 19; TAAR1 antag: 57*; OXTR potentiator: -11; OXTR ag: 2; nonsel antag count: 22*; TAAR1 ant conf: 58*; Ga16 nonsel ag: 11; TAAR1 ag counter: 12

Results for CCn1ncc(C2=NOC(C(=O)NCC(C)C)C2)c1C (configuration not stated) ?
V1R ag counter: -1; TAAR1 agonist: 5; TAAR1 antag: -11; OXTR potentiator: -10; OXTR ag: 2

Results for Cc1cc(C)c2sc(N(CCCN(C)C)C(=O)c3ccc(S(=O)(=O)N(C)Cc4ccccc4)cc3)nc2c1 ?
V1R ag counter: 2; TAAR1 agonist: 35; TAAR1 antag: 50*; OXTR potentiator: -10; OXTR ag: 11; nonsel antag count: 39*; TAAR1 ant conf: 40; Ga16 nonsel ag: 26*; TAAR1 ag counter: 46*

What do the screens show for `C[C@@H]1CN([C@@H](C)CO)C(=O)CCCn2nncc2CO[C@H]1CN(C)CC1CC1`?
TAAR1 agonist: 2; TAAR1 antag: -7

What do the screens show for `Cc1onc(-c2ccccc2Cl)c1C(=O)Nc1cccc(-c2nc3ncccn3c2C)c1`?
V1R ag counter: 0; TAAR1 agonist: 17; TAAR1 antag: 107*; OXTR potentiator: -3; OXTR ag: 0; nonsel antag count: 16; TAAR1 ant conf: 19; Ga16 nonsel ag: 6; TAAR1 ag counter: 12

What do the screens show for `CC(C)CC(=O)Nc1nnc(-c2ccco2)s1`?
V1R ag counter: 0; TAAR1 agonist: 7; TAAR1 antag: -10; OXTR potentiator: 2; OXTR ag: -2

What do the screens show for `NS(=O)(=O)c1ccc(CNC(=O)c2cc(-c3ccccc3)nc3ccccc23)cc1`?
V1R ag counter: 0; TAAR1 agonist: 10; TAAR1 antag: 65*; OXTR potentiator: 0; OXTR ag: 1; nonsel antag count: 32*; TAAR1 ant conf: 41; Ga16 nonsel ag: 7; TAAR1 ag counter: 5

Results for O=C(N[C@H](Cc1ccccc1)C(=O)NC1CCCCC1)[C@H]1O[C@@H](n2ccc(=O)[nH]c2=O)[C@H](O)[C@@H]1O ?
TAAR1 agonist: 2; TAAR1 antag: -4

How did CN(CC(=O)Nc1cccc(F)c1)C(=O)c1cn(-c2ccccc2)nc1-c1cccs1 do in these assays?
V1R ag counter: 3; TAAR1 agonist: 8; TAAR1 antag: 65*; OXTR potentiator: -16; OXTR ag: 3; nonsel antag count: 32*; TAAR1 ant conf: 40; Ga16 nonsel ag: 7; TAAR1 ag counter: 6

Results for N#Cc1nc(COc2ccc(Cl)cc2)oc1NCc1ccc2c(c1)OCO2 ?
V1R ag counter: 0; TAAR1 agonist: 8; TAAR1 antag: 50*; OXTR potentiator: -6; OXTR ag: -1; nonsel antag count: 22*; TAAR1 ant conf: 17; Ga16 nonsel ag: 0; TAAR1 ag counter: -1

How did O=c1c(/C=N\NS(=O)(=O)c2ccccc2)coc2ccc(Cl)cc12 do in these assays?
V1R ag counter: 2; TAAR1 agonist: 9; TAAR1 antag: 59*; OXTR potentiator: -11; OXTR ag: 0; nonsel antag count: 26*; TAAR1 ant conf: 49*; Ga16 nonsel ag: 6; TAAR1 ag counter: 10

Results for CCOC(=O)c1c(C)[nH]c(C)c1C(=O)COC(=O)/C=C/c1ccc(OC(F)F)cc1 ?
V1R ag counter: 3; TAAR1 agonist: 6; TAAR1 antag: 52*; OXTR potentiator: -10; OXTR ag: 3; nonsel antag count: 34*; TAAR1 ant conf: 40; Ga16 nonsel ag: 7; TAAR1 ag counter: 2

How did COC(=O)[C@H](Cc1ccccc1)N[C@H](c1ccc(OC)cc1)[C@@H](O)Cc1ccccc1 do in these assays?
TAAR1 agonist: 0; TAAR1 antag: 6

How did CC(C)Nc1ncnc2c1ncn2[C@H]1CN(Cc2cccnc2)C[C@@H](CO)O1 do in these assays?
TAAR1 agonist: 12; TAAR1 antag: -25

What do the screens show for `COc1ccc(NC(=O)CN(c2ccc(OC)cc2)S(=O)(=O)c2ccc(OC)c(OC)c2)cc1`?
V1R ag counter: 1; TAAR1 agonist: 18; TAAR1 antag: 51*; OXTR potentiator: -14; OXTR ag: 1; nonsel antag count: 23*; TAAR1 ant conf: 34; Ga16 nonsel ag: 6; TAAR1 ag counter: 3

What do the screens show for `O=C(Nc1cccc(-c2csc(Nc3ccc(Cl)cc3)n2)c1)c1ccccc1`?
V1R ag counter: 1; TAAR1 agonist: 4; TAAR1 antag: 41; OXTR potentiator: -20; OXTR ag: -1

How did COc1ccccc1Cc1c(C2CCCCC2)nc2c(C)cc(Br)cn12 do in these assays?
TAAR1 agonist: -1; TAAR1 antag: -3

How did CCOC(=O)Cn1c(=O)oc2cc(S(=O)(=O)N(C)Cc3ccccc3)ccc21 do in these assays?
V1R ag counter: 5; TAAR1 agonist: 16; TAAR1 antag: 65*; OXTR potentiator: -6; OXTR ag: 4; nonsel antag count: 19; TAAR1 ant conf: 47; Ga16 nonsel ag: 11; TAAR1 ag counter: 11

What do the screens show for `CCN(CC)C(=O)C1=C(C)N(Cc2ccccc2)C(=O)C(CC(=O)NCCCN(C)C)C1` (configuration not stated)?
TAAR1 agonist: 3; TAAR1 antag: -12

Results for Oc1ccc(-c2nc3ccccn3c2NCc2ccc3c(c2)OCO3)cc1 ?
V1R ag counter: 4; TAAR1 agonist: 17; TAAR1 antag: 55*; OXTR potentiator: -14; OXTR ag: 2; nonsel antag count: 30*; TAAR1 ant conf: 53*; Ga16 nonsel ag: 11; TAAR1 ag counter: 10

From PubChem BioAssay
